Data published in ChEMBL document CHEMBL4732226, “Discovery of a potent G-protein-coupled receptor 119 agonist for the treatment of type 2 diabetes” (Bioorg Med Chem, 2021).
Activity calls are given as the source filed them. The calls are words filed in the database; no cut-off is given here.

What was measured:
[1] = Toxicity in male Wistar rat assessed as ratio of kidney to body weight at 100 mg/kg, po after 28 days (reference value: 0.787 +/- 0.078); type: organism-based; details: in vivo, 672 h, time 28 day
[2] = Toxicity in male Wistar rat assessed as ratio of testes to body weight at 200 mg/kg, po after 28 days (reference value: 1.248 +/- 0.073); type: organism-based; details: in vivo, 672 h, time 28 day
[3] = Toxicity in female Wistar rat assessed as ratio of liver to body weight at 400 mg/kg, po after 28 days (reference value: 3.219 +/- 0.221); type: organism-based; details: in vivo, 672 h, time 28 day
[4] = Toxicity in female Wistar rat assessed as ratio of uterus to body weight at 200 mg/kg, po after 28 days (reference value: 0.335 +/- 0.108); type: organism-based; details: in vivo, 672 h, time 28 day
[5] = AUC(0 to t) in Wistar rat at 10 mg/kg, po up to 24 hrs; type: ADME, organism-based; parameters: route oral, dose 10 mg/kg, time <=24; details: in vivo
Summary of the method: (§1)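 Single oral dose at 10 mg/kg given to male Wistar rats and to Beagle dogs; bioavailability also determined in both species.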

[6] = Toxicity in male Wistar rat assessed as AST level at 200 mg/kg, po after 28 days (reference value: 119.4 +/- 9.3 U/L); type: organism-based; details: in vivo, 672 h, time 28 day
[7] = Toxicity in female Wistar rat assessed as ratio of brain to body weight at 400 mg/kg, po after 28 days (reference value: 1.1 +/- 0.078); type: organism-based; details: in vivo, 672 h, time 28 day
[8] = Toxicity in female Wistar rat assessed as globulin level at 400 mg/kg, po after 28 days (reference value: 2.44 +/- 0.18 g/dl); type: organism-based; details: in vivo, 672 h, time 28 day
[9] = Toxicity in female Wistar rat assessed as ALP level at 100 mg/kg, po after 28 days (reference value: 100.14 +/- 21.98 U/L); type: organism-based; details: in vivo, 672 h, time 28 day
[10] = Toxicity in female Wistar rat assessed as globulin level at 200 mg/kg, po after 28 days (reference value: 2.44 +/- 0.18 g/dl); type: organism-based; details: in vivo, 672 h, time 28 day
[11] = Toxicity in male Wistar rat assessed as ratio of testes to body weight at 400 mg/kg, po after 28 days (reference value: 1.248 +/- 0.073); type: organism-based; details: in vivo, 672 h, time 28 day
[12] = Toxicity in male Wistar rat assessed as ratio of brain to body weight at 200 mg/kg, po after 28 days (reference value: 0.766 +/- 0.038); type: organism-based; details: in vivo, 672 h, time 28 day
[13] = Toxicity in male Wistar rat assessed as ratio of adrenals to body weight at 400 mg/kg, po after 28 days (reference value: 0.020 +/- 0.003); type: organism-based; details: in vivo, 672 h, time 28 day
[14] = Tmax in Beagle dog at 10 mg/kg, po up to 24 hrs; type: ADME, organism-based, Canis lupus familiaris; details: in vivo; summary of the method: as §1
[15] = Toxicity in male Wistar rat assessed as globulin level at 400 mg/kg, po after 28 days (reference value: 2.62 +/- 0.12 g/dl); type: organism-based; details: in vivo, 672 h, time 28 day
[16] = Toxicity in female Wistar rat assessed as globulin level at 100 mg/kg, po after 28 days (reference value: 2.44 +/- 0.18 g/dl); type: organism-based; details: in vivo, 672 h, time 28 day
[17] = Tmax in Wistar rat at 10 mg/kg, po up to 24 hrs; type: ADME, organism-based; details: in vivo; summary of the method: as §1
[18] = Toxicity in male Wistar rat assessed as ratio of liver to body weight at 100 mg/kg, po after 28 days (reference value: 3.142 +/- 0.231); type: organism-based; details: in vivo, 672 h, time 28 day
[19] = Toxicity in female Wistar rat assessed as AST level at 200 mg/kg, po after 28 days (reference value: 128.84 +/- 21.42 U/L); type: organism-based; details: in vivo, 672 h, time 28 day
[20] = Toxicity in female po dosed Wistar rat after 28 days; type: organism-based; details: in vivo, time 28 day
Summary of the method: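 Repeated-dose oral gavage study in Wistar rats, 10 per sex per group, at 100, 200 and 400 mg/kg once daily for 28 days. Clinical signs, mortality, neurobehaviour, food intake, body weight and ophthalmic examination were monitored, followed by blood biochemistry, organ weights and histopathology on day 29.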

Mus musculus = experiment: Antidiabetic activity in glucose-stimulated […] mouse assessed as reduction in blood glucose level at 50 mg/kg, po pretreated for 30 mins followed by glucose-stimulation and measured up to 120 mins by OGTT method relative to control; type: functional; parameters: scale not given: the % may be the effect or the level left; details: 0.5 h
Summary of the method: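 C57 mice aged 6–8 weeks were grouped by non-fasting glucose and fasted overnight. Single oral dose of 50 mg/kg; 30 min later basal bleed and oral glucose 3 g/kg. Serum glucose taken at 20, 40, 60 and 120 min. Change in glucose AUC calculated.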

[21] = Toxicity in male Wistar rat assessed as ratio of testes to body weight at 100 mg/kg, po after 28 days (reference value: 1.248 +/- 0.073); type: organism-based; details: in vivo, 672 h, time 28 day
[22] = Toxicity in male Wistar rat assessed as ratio of adrenals to body weight at 200 mg/kg, po after 28 days (reference value: 0.020 +/- 0.003); type: organism-based; details: in vivo, 672 h, time 28 day
[23] = Toxicity in male Wistar rat assessed as globulin level at 100 mg/kg, po after 28 days (reference value: 2.62 +/- 0.12 g/dl); type: organism-based; details: in vivo, 672 h, time 28 day
[24] = Elimination rate constant in Beagle dog at 10 mg/kg, po up to 24 hrs; type: ADME, organism-based, Canis lupus familiaris; details: in vivo; summary of the method: as §1
[25] = Toxicity in male Wistar rat assessed as creatinine level at 200 mg/kg, po after 28 days (reference value: 0.61 +/- 0.04 mg/dl); type: organism-based; details: in vivo, 672 h, time 28 day
[26] = Toxicity in female Wistar rat assessed as ratio of kidney to body weight at 200 mg/kg, po after 28 days (reference value: 0.801 +/- 0.071); type: organism-based; details: in vivo, 672 h, time 28 day
[27] = Toxicity in male Wistar rat assessed as glucose level at 100 mg/kg, po after 28 days (reference value: 89.02 +/- 13.41 mg/dl); type: organism-based; details: in vivo, 672 h, time 28 day
[28] = Toxicity in male Wistar rat assessed as ALP level at 400 mg/kg, po after 28 days (reference value: 174.77 +/- 25.42 U/L); type: organism-based; details: in vivo, 672 h, time 28 day
[29] = Toxicity in male Wistar rat assessed as creatinine level at 400 mg/kg, po after 28 days (reference value: 0.61 +/- 0.04 mg/dl); type: organism-based; details: in vivo, 672 h, time 28 day
[30] = Toxicity in female Wistar rat assessed as AST level at 100 mg/kg, po after 28 days (reference value: 128.84 +/- 21.42 U/L); type: organism-based; details: in vivo, 672 h, time 28 day
Rattus norvegicus = experiment: Antidiabetic activity in Sprague-Dawley rat assessed as reduction in HFD-induced body weigh gain at 25 to 50 mg/kg/day, po for 28 days; type: functional, organism-based; details: dose 25-50 mg/kg/day, time 28.0 day
Summary of the method: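 Male SD rats were fed high-fat diet for 12 weeks, with a normal-chow group alongside, then split into 4 treatment groups. Oral dosing at 25 or 50 mg/kg/day for 28 days in PG450/Tween 80/0.1% Na-CMC (5:5:90). Body weight recorded daily.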

Compound: Cc1c(Oc2cccc(/C=C3\SC(=O)NC3=O)c2)ncnc1OC1CCN(C(=O)OC(C)(C)C)CC1
- Ratio [1]: 0.831
- Ratio [2]: 1.289
- Ratio [3]: 3.172
- Ratio [4]: 0.33
- AUC(0-t) at 24 h [5]: 1770 ng·h/mL
- Activity [6]: 116.98 U/L
- Ratio [7]: 1.069
- Activity [8]: 2.42 g/dL
- Activity [9]: 103.72 U/L
- Activity [10]: 2.42 g/dL
- Ratio [11]: 1.23
- Ratio [12]: 0.824
- Ratio [13]: 0.023
- Tmax [14]: 3 h
- Activity [15]: 2.53 g/dL
- Activity [16]: 2.39 g/dL
- Tmax [17]: 1.5 h
- Ratio [18]: 3.237
- Activity [19]: 128.19 U/L
- NOAEL at 672 h [20]: > 400 mg/kg
- Activity (Mus musculus): 32.4%
- Ratio [21]: 1.228
- Ratio [22]: 0.023
- Activity [23]: 2.5 g/dL
- k el at 24 h [24]: 1.11e-05 s⁻¹
- Activity [25]: 0.57 mg/dL
- Ratio [26]: 0.84
- Activity [27]: 87.56 mg/dL
- Activity [28]: 177.44 U/L
- Activity [29]: 0.57 mg/dL
- Activity [30]: 120.42 U/L
- Activity (Rattus norvegicus): inactive
